Compound activity as filed in PubChem.
Only some compounds are listed: those with a hit (about 1.1% of all), similar ones and a draw of the others.
Vif inh = inhibitors of HIV Vif; HEK293T cells, Vif self-association by quenched fluorescence, imaging, 24 h; inhibition, % at 7.49 µM; 0.35% of 340,000 active; AID 602346; in the data active = inhibition above about 50%, passing the limit was not always enough
DAGLB inhibitor = blocks human DAGLB lipase activity. Q8NCG7. HEK293T DAGLB membrane lysate, EnzChek fluorogenic substrate. inhibition, % at 5.17 µM. 0.059% of 340,000 active. AID 504411; in the data active = inhibition above about 34%;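 also: 0% = enzyme with vehicle and 100% = wells lacking enzyme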
NR2E3 ag-1 = activates human photoreceptor nuclear receptor NR2E3; GST-NR2E3/biotin-RetCOR TR-FRET, 1536-well; 0.12% of 320,000 active; inhibition of corepressor binding, % at 4.78 µM; AID 2300; Q9Y5X4;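 active = percent inhibition above the cutoff of mean plus 3 SD of all tested compounds, set per screening campaign, cut at about 20% in these data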;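 also: 0% = DMSO wells and 100% = biotin wells as full block of FRET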
Target sequence (Q9Y5X4 whole entry, looked up): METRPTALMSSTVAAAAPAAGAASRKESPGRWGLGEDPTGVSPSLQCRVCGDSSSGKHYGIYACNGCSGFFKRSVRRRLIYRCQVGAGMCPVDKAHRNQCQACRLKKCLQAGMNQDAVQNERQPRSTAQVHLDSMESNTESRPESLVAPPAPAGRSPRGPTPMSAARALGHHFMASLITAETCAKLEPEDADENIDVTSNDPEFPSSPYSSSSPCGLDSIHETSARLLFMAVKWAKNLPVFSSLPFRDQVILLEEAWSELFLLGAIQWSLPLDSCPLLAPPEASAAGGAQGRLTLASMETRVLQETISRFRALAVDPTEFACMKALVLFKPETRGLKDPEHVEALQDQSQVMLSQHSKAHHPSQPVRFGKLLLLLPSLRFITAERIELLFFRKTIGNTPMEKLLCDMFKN
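Material: NR2E3–RetCOR corepressor complex / Incubation: Compound–protein incubation for 5 h at 4 °C / Dosing: compound at 4.8 µM, single dose / Detection: time-resolved FRET / Benchmarks: high control biotin, low control 0.6% DMSO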
NR2E3 ag-2 = human photoreceptor-specific nuclear receptor agonism; 0.35% of 360,000 active; Q9Y5X4; AID 602229; CHO-S Gal4-NCOR/VP16-NR2E3 two-hybrid, luciferase; inhibition of corepressor binding, % at 3.98 µM;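 active = inhibition above the mean of all tested compounds plus 3 SD, cut at about 70% in these data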;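 also: 0% = DMSO with NR2E3 transfected cells and 100% = cells lacking NR2E3 construct; higher means lower luciferase signal from less NR2E3 corepressor binding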
core dimer inh = blocks dimerization of HCV core protein | inhibition, % at 5 µM | 0.33% of 300,000 active | TR-FRET GST/Flag-core106 dimerization, 1536-well | AID 1899;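 active = inhibition above the mean of all tested compounds plus 3 SD, set per screening campaign, cut at about 45% in these data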
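Assay system: tagged HCV core106 pair (GST and Flag); medium: KF-containing HEPES buffer, pH 7.45, DTT, CHAPS, BSA; also added: Eu donor and XL665 acceptor anti-tag antibodies; dosing: 5 µM single dose; timing: compound-protein-antibody incubation 4 h at 22.5 °C; signal: TR-FRET 671 and 617 nm emission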
MT1-MMP act inh = inhibitors of human MT1-MMP activation | HT1080 RFP-PRO-GFP cells, GFP/RFP ratio fluorescence, overnight; percent of plate control window, DMSO zero | AID 651647 | GFP/RFP ratio change, % at 20 µM | P50281 | 0.061% of 360,000 active;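 active = GFP/RFP ratio change of at least 30% with cell ATP level not reduced by more than half and red fluorescence within 50% of control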
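Compound: 20 µM single dose, 1% DMSO / System: HT1080 RFP-PRO-GFP cells / Controls: DMSO and RFP-L50D-GFP cell wells / Read-out basis: GFP/RFP fluorescence ratio / Schedule: overnight compound exposure at 37 °C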
NR2E3 ag conf = NR2E3 agonism confirmed in two-hybrid assay; shares compounds with NR2E3 ag-2; CHO-S mammalian two-hybrid NR2E3-NCOR, luciferase luminescence; inhibition, % at 3.98 µM; 51% of 2,300 active; AID 624378;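 active = average inhibition above a cutoff equal to the mean inhibition of all tested compounds plus one SD, cut at about 70% in these data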;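 also: 0% = DMSO in NR2E3 cells and 100% = DMSO in cells lacking NR2E3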
GAL4-VP16 luc = reduces GAL4-VP16 reporter signal in NR2E3 counterscreen; shares compounds with NR2E3 ag-2; CHO-S GAL4-VP16 luciferase reporter, luminescence; inhibition, % at 3.98 µM; 29% of 2,300 active;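 active = mean inhibition above a cutoff equal to the average over all tested compounds plus one standard deviation, cut at about 70% in these data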;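 also: luciferase from a UAS reporter driven by GAL4-VP16 transactivation; 0% = DMSO with VP16-transfected cells and 100% = DMSO with cells lacking VP16; higher means less reporter light so more repression of VP16 activity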
Active calls of the source: *; / = no result given.

SMILES | Vif inh | DAGLB inhibitor | NR2E3 ag-1 | NR2E3 ag-2 | core dimer inh | MT1-MMP act inh | NR2E3 ag conf | GAL4-VP16 luc
CC(=O)Nc1ccc(S(=O)(=O)Oc2ccc(C(=S)N3CCCCC3)cc2)cc1 | -17.9 | -0.8 | -3.5 | 54.9 | -5.2 | -6.0 | 70.2* | 62.4
CCC1CCCCN1C(=O)c1cc(COc2ccc(-n3cncn3)cc2)on1 (stereo unspecified) | / | 2.2 | 0.6 | 60.3 | -3.8 | -4.4 | 47.0 | 60.3
C[C@H]1CN([C@@H](C)CO)C(=O)CCCn2cc(nn2)CO[C@@H]1CN(C)C(=O)OCc1ccccc1 | / | / | / | -10.7 | / | -0.1 | / | /
CC1=C(C(=O)O)N2C(=O)C(NC(=O)c3ccc(F)cc3)C2SC1 (stereo unspecified) | 10.3 | 3.1 | -5.1 | 1.5 | / | -0.6 | / | /
CNc1snc(C)c1C(=O)OCC(=O)c1ccc(OC)c(F)c1 | -0.8 | -1.7 | 2.9 | 53.0 | / | -6.2 | 56.7 | 49.8
CCC(C)C(=O)Nc1ccc(S(=O)(=O)N2CCCC2)cc1 (stereo unspecified) | -5.8 | -0.8 | 0.8 | -5.1 | -8.3 | 0.2 | / | /
CCN1C(=O)c2ccc(C(=O)Nc3ccc(O)cc3C)cc2C1=O | 12.8 | -0.5 | -0.2 | -6.8 | -0.2 | 3.2 | / | /
CCC1=Nc2cc(C(=O)NCCN3CCOCC3)ccc2Sc2ccc(C)cc21 | -23.5 | -2.4 | 0.7 | 29.8 | -14.0 | -0.2 | / | /
O=C1/C(=C/c2cccc([N+](=O)[O-])c2)CSc2ccc(Cl)cc21 | 2.1 | 0.9 | 1.5 | -15.3 | 5.2 | -6.6 | / | /
O=C(COC(=O)CNC(=O)c1ccc(Cl)cc1Cl)NNC(=O)c1ccccc1F | -4.1 | -0.9 | / | -3.3 | / | 3.7 | / | /
CC1CCN(C(=O)Cn2cnc3c2c(=O)n(C)c(=O)n3C)c2ccccc2S1 (stereo unspecified) | 15.9 | 2.2 | 5.7 | -8.8 | 7.2 | -5.3 | / | /
CCCN(CCC)c1nc(-c2ccccn2)nc2ccccc12 | -14.7 | -3.6 | / | 103.7* | / | -3.1 | 99.1* | 85.1*
O=C1/C(=C\c2ccco2)SC(=S)N1C1CCCCC1 | / | / | -4.9 | / | 11.6 | / | / | /
Cc1cc(C(=O)COC(=O)c2ccc(O)cc2O)c(C)n1-c1ccc(OC(F)F)cc1 | -2.4 | -2.2 | / | 54.8 | / | -8.2 | 3.1 | 25.0
Cc1[nH]oc(=O)c1N=Nc1ccccc1 | / | -6.7 | -2.6 | 74.8* | 0.5 | 4.1 | -11.6 | -12.6
Cc1ccc(C(=O)C[n+]2cc(Br)cc(Br)c2)cc1[N+](=O)[O-] | -1.7 | 6.8 | -3.6 | -0.3 | 17.4 | 1.8 | / | /
Cc1ccc2nc(-c3ccccn3)c(Nc3ccccc3C)n2c1 | -0.3 | 2.0 | -5.3 | 94.5* | 1.7 | -6.0 | 34.2 | -39.3
Cc1nc2ccc([N+](=O)[O-])cc2s1 | 10.0 | -2.7 | 1.9 | -29.3 | -3.6 | 1.5 | / | /
CCCCC[C@@H]1C=C(C(=O)O)[C@H](c2ccc(Cl)c(Cl)c2)N1S(=O)(=O)c1ccc(C)cc1 | / | 11.6 | / | 81.4* | / | 9.4 | 71.3* | 24.3
CCc1noc(C)c1C(=O)Nc1cc(Cl)ccc1N1CCOCC1 | -12.8 | 0.9 | 0.7 | -24.3 | 0.2 | -2.3 | / | /
CCCCCCN1CC(=O)N2Cc3[nH]c4ccccc4c3C[C@H]2C1=O | 10.2 | -4.7 | 0.6 | 7.9 | -5.4 | -1.5 | / | /
Cc1ccc(/C=C(\CCC(=O)O)c2nc3ccccc3s2)cc1[N+](=O)[O-] | 5.0 | 3.5 | 1.8 | -10.0 | 2.1 | 1.5 | / | /
Cc1ccc(Cl)cc1N1CCN(C(=O)CN(C2CCCCC2)S(C)(=O)=O)CC1 | 7.1 | -0.9 | 3.1 | 52.7 | 12.2 | -12.0 | 61.2 | 61.2
CCOc1cc(/C=C2\N=C(SC)SC2=O)cc([N+](=O)[O-])c1OC(C)=O | 6.8 | 9.9 | -3.2 | 17.1 | -8.1 | -0.2 | / | /
COc1ccccc1-[n+]1c(C)cc(/C=C2\Sc3ccccc3N2C)cc1C | / | -8.6 | -9.8 | 91.6* | -11.8 | -232.4 | 96.9* | 82.8*
SMILES | Vif inh | DAGLB inhibitor | NR2E3 ag-1 | NR2E3 ag-2 | core dimer inh | MT1-MMP act inh | NR2E3 ag conf | GAL4-VP16 luc
COCCNC(=S)N/N=C(\C)c1ccccc1O | 3.6 | -3.5 | -0.1 | 66.4 | 1.4 | 7.2 | -72.9 | -49.7
CCOC(=O)c1cnc(-n2nc(C)cc2C)nc1NCCc1ccccc1 | -7.0 | -5.3 | 2.7 | 85.7* | 3.0 | 3.7 | 11.9 | -6.9
COc1ccccc1CCC(=O)N1CCN(S(=O)(=O)c2cccc(F)c2)CC1 | -4.7 | 0.0 | 1.4 | -11.6 | 0.7 | 1.7 | / | /
Cc1nc(C)c(C(=O)NNS(=O)(=O)c2ccc3ccccc3c2)s1 | -7.9 | 0.7 | -1.0 | 48.1 | 3.9 | -2.5 | 81.9* | 75.8*
Nc1nc(N)nc(-c2cc(O)ccc2O)n1 | -2.6 | 3.0 | -1.1 | 76.4* | / | -10.7 | 84.8* | 55.5
COCCCn1c(SCC(=O)N2CCc3ccccc32)nnc1-c1ccco1 | 0.5 | -0.7 | -3.0 | -3.2 | -0.4 | 2.9 | / | /
CCN(CC(=O)Nc1cccc(OC)c1)c1ncnc2sc(C)c(C)c12 | -7.1 | -7.6 | -0.6 | 71.2* | -5.5 | 2.6 | 88.0* | 71.0*
Cc1ccc(S(=O)(=O)N2[C@@H](c3ccc(C(C)(C)C)cc3)C(C(=O)O)=CC[C@H]2c2cccc(Cl)c2)cc1 | 4.2 | 16.4 | / | 83.8* | / | -8.5 | 69.8 | 28.5
Cc1ccc(Nc2nc(N/N=C/c3c[nH]c4ccccc34)nc(N3CCOCC3)n2)cc1 | -1.1 | 1.0 | -0.4 | 52.4 | -1.1 | 2.7 | 51.3 | 19.8
CC1CCCCC12NC(=O)N(CC(=O)NCCc1c[nH]c3ccccc13)C2=O (stereo unspecified) | -1.9 | 1.2 | -1.0 | 5.4 | / | 1.0 | / | /
Cc1ccc([C@@H]2CC(=O)[C@@H]3CN(S(=O)(=O)c4ccc(C)cc4)[C@H](c4cccc(Cl)c4)C[C@@H]3N2S(=O)(=O)c2ccc(Cl)cc2)cc1 | -3.1 | -19.9 | / | -8.7 | / | -10.7 | / | /
COc1ccc(C(=O)c2sc3nc(C)cc(-c4cccs4)c3c2N)cc1 | -0.3 | -11.7 | / | -17.6 | / | -95.0 | / | /
Cc1ccccc1C(=O)Nc1c(C(=O)N2CCCC2)cnn1-c1ccccc1 | / | -0.5 | 2.1 | 6.0 | -5.9 | -0.5 | / | /
NNC(=O)c1[nH]c2ccc(Br)cc2c1-c1ccccc1 | -1.7 | -24.7 | -1.1 | 18.7 | 3.0 | -8.7 | / | /
CCOc1ccccc1CNS(=O)(=O)c1ccc(-c2cnc(C3CC3)o2)cc1 | -5.3 | -26.6 | -4.1 | 84.9* | -5.8 | -3.3 | 69.5 | 54.2
Cc1cccc(NC(=S)N=Nc2c(O)[nH]c3ccccc23)c1 | 2.9 | 11.2 | -5.5 | 66.7 | -1.1 | 8.1 | 12.6 | -11.1
Cc1c(/C(O)=C2/C(=O)C(=O)N(CCN3CCOCC3)C2c2ccccn2)cnn1-c1ccccc1 (stereo unspecified) | -6.7 | / | -0.5 | 84.1* | 6.6 | 0.2 | 33.1 | 56.9
